Assay outcomes: PubChem BioAssay, Broad Institute
AI-2 QS mod: Vibrio harveyi AI-2 quorum sensing modulators, primary screen, JMH597 strain, luminescence/OD600 ratio | actives 0.4% (n = 300,000) | Vibrio harveyi JMH597 AI-2 luminescence/OD600 ratio, 9 h; active compounds read low; strain lacks LuxN and CqsS sensors; 0 = neutral-control median | AID 2094, 2009 | activity change, % at 7.5 µM; in the data active = activity change below about -75%, passing the limit was not always enough; inconclusive = no clear call, values can overlap the other calls;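 note: luminescence divided by OD600 gain over 9 h not by final OD600 alone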
ARNT TACC3 PPI: disruptors of ARNT/TACC3 protein interaction, primary screen, biochemical, AlphaScreen, single concentration; Transforming acidic coiled-coil-containing protein 3 (Homo sapiens), Q9Y6A5; AlphaScreen His-ARNT PAS-B/GST-TACC3 binding, luminescence; TACC3 fragment carries E629A point mutation; actives 0.66% (n = 390,000); inhibition, % at 9.99 µM;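 active = mean inhibition of replicates at least 50% and at least half of replicates each reaching 50%; inconclusive = half or more replicates reach 50% but mean below 50%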;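 note: 0% = complete ARNT plus TACC3 wells and 100% = ARNT alone without TACC3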
CAL PDZ FP-1: CAL PDZ peptide-binding inhibitors, primary screen, biochemical, fluorescence polarization, Cer-tagged CAL PDZ, HTS; Golgi-associated PDZ and coiled-coil motif-containing protein (Homo sapiens), Q9HD26; purified CAL PDZ, TMR-peptide fluorescence polarization, 1 h; inhibition, % at 20 µM; actives 0.02% (n = 330,000);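 active = highest replicate inhibition of at least 40%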;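 note: plate controls were DMSO neutral control wells for no effect and unlabeled competitor peptide control wells for full effect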
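System: purified tagged CAL PDZ domain construct (CerCALP). Schedule: 1 h incubation at room temperature before polarization reading. Medium: 25 mM sodium phosphate pH 7.4, 150 mM NaCl, TCEP, IgG, Thesit. Read-out: percent inhibition from loss of millipolarization. Measured by: FP readout, S and P plane fluorescence. Probe or stimulus: fluorescent TMR peptide probe.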
Rce1 inhib: yeast Rce1p protease inhibitors, primary screen, biochemical, fluorescence, cell-free homogeneous; CAAX prenyl protease 2 (Saccharomyces cerevisiae (strain ATCC 204508 / S288c)), Q03530; yeast membranes, quenched prenylated peptide cleavage fluorescence; calls only; actives 0.27% (n = 290,000); AID 2563, 2010;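 active = fall in fluorescence gain of 50% or more versus controls, with final raw signal at or below 3038400; inconclusive = same 50% fall but final raw signal above 3038400; inactive = fall in fluorescence gain under 50%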;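 note: plate controls were neutral control wells for no effect and wells lacking membranes for full effect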
Target sequence (Q03530 whole entry, looked up): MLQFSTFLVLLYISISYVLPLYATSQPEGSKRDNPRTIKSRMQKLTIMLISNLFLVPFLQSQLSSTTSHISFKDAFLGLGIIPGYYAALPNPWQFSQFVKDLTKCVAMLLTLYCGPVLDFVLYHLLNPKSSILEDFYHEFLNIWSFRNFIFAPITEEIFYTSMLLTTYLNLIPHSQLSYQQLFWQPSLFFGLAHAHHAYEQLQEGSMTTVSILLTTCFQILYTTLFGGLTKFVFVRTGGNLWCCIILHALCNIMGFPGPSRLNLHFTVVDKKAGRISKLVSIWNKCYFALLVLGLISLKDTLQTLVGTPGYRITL
CAL PDZ FP-2: untagged CAL PDZ binding inhibitors, primary screen, biochemical, fluorescence polarization, HTS. inhibition, % at 24.9 µM. actives 0.92% (n = 300,000). Golgi-associated PDZ and coiled-coil motif-containing protein (Homo sapiens), Q9HD26. purified CAL PDZ, TMR-peptide fluorescence polarization, 1 h;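 active = mean inhibition of at least 30% with at least half of replicates also reaching 30%; inconclusive = no clear call, values can overlap the other calls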;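 note: 0% = DMSO neutral control and 100% = excess unlabeled competitor peptide PRC23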
Numbers without * were called inactive; i = inactive; ? = inconclusive; / = not tested or not shown; + = active, no number. Shown are actives, neighbours in structure and some others; about 1.7% of the full set was active somewhere.

SMILES	AI-2 QS mod	ARNT TACC3 PPI	CAL PDZ FP-1	Rce1 inhib	CAL PDZ FP-2
CN1CCc2c(sc3c2C(=O)NC(c2ccccc2)N3)C1 (centres undefined)	8	-2	0	i	-8
CC(CCC(=O)NN)C1CCC2C3CCC4CC(O)CCC4(C)C3CCC12C (centres undefined)	/	-7	-1	/	-3
O=c1[nH]c(=O)n([C@H]2C[C@H](O)[C@@H](CO)O2)cc1C(F)(F)F	-108*	-3	0	i	-3
Nn1c(-c2ccccn2)nnc1-c1ccccn1	8	79*	-3	i	1
CO[C@@H]1CN(C)C(=O)c2ccc(NC(C)=O)cc2OC[C@H](C)N(C(=O)c2ccccc2F)C[C@H]1C	/	-9	/	/	/
NC(=O)CC1C(=O)N(c2ccc(Cl)cc2)C(=S)N1NC(=O)c1cccc(F)c1 (centres undefined)	14	-8	/	i	62*
O=C(O)/C=C/c1ccc(O)cc1	-17	-14	1	+	1
CSc1cccc(NC(=O)CNC(=O)c2ccc3c(c2)OCO3)c1	20	-1	-1	i	61*
COc1ccc(/C=C(\NC(=O)c2ccc(C)cc2)C(=O)NCCCn2ccnc2)cc1OC	6	54*	-1	i	-3
O=[N+]([O-])c1ccc(O)c(-c2nn[nH]n2)c1	-1	64*	-1	/	-3
CCCCn1c(=O)[nH]c(=O)c2c1nc(-c1ccc(OCCC)c(OCC)c1)n2CCOC	25	-2	0	i	-2
O=C(N/C(=C\c1ccc(Cl)cc1)C(=O)N1CCCCC1)c1ccco1	20	/	-1	i	82*
CN(C)/N=C/c1ccc(OS(=O)(=O)c2ccccc2)cc1	19	0	0	i	-3
O=C(COC(=O)c1ccc(NC(=O)C2CC=CCC2C(=O)O)cc1)c1ccccc1 (centres undefined)	9	5	/	i	67*
COC(=O)CC1C(=O)NC(C)=C1C(=O)OC (centres undefined)	16	/	/	i	/
CN1C(=S)SC(/[N+]([O-])=C/c2cccnc2)C1(C)C (centres undefined)	-2	3	/	i	31*
O=C(O)COc1ccccc1/C=C1\SC(=S)N(NC(=O)c2ccccc2O)C1=O	18	51*	-1	i	-3
O=C1CC/C=C\C[C@@H](CC(=O)N(CCO)Cc2ccccc2)C(=O)NCCO1	/	2	-1	/	-2
O=C(COC(=O)C1CCC(N2C(=O)C3C4CCC(C4)C3C2=O)CC1)c1ccc(F)cc1 (centres undefined)	16	6	0	/	79*
CCN(Cc1cccs1)C(=O)CN1C(=O)NC2(CCCc3ccccc32)C1=O (centres undefined)	/	-8	0	/	-6
CC(C)CCNC(=O)NC(=O)COC(=O)/C=C/c1cccc([N+](=O)[O-])c1	1	3	6	i	37*
O=C(Nc1ccc2ccccc2c1)c1ccccc1F	15	7	0	i	/
Cc1c(/C=N/N=C2\CCC3C4CCc5cc(O)ccc5C4CCC23C)cnn1C (centres undefined)	10	5	-1	i	0
COc1ccc(C2c3ccc(O)cc3Oc3ncn4nc(-c5ccccn5)nc4c32)cc1OC (centres undefined)	8	59*	-3	i	-7
CCOC(=O)c1ccccc1NC(=O)COc1cc(=O)n(CC)c2ccccc12	32	-5	-2	i	-3
SMILES	AI-2 QS mod	ARNT TACC3 PPI	CAL PDZ FP-1	Rce1 inhib	CAL PDZ FP-2
O=C(Cc1ccc([N+](=O)[O-])cc1)Nc1cccnc1	14	-2	0	/	9
CC(C)(C)NC(=O)CSc1nnc(-c2c[nH]c3ccccc23)o1	8	-10	-2	i	-4
Cc1ccc(OCCC(=O)N(CC(=O)Nc2ccccc2C(F)(F)F)Cc2ccco2)cc1	25	3	-2	i	40*
CN1C(=O)CC[C@H]1c1cccnc1	-14	/	/	i	/
CCOC(=O)C1=C(C)N=c2s/c(=C/c3cccc([N+](=O)[O-])c3O)c(=O)n2C1c1cc(OC)c(OC)c(OC)c1 (centres undefined)	2	74*	/	i	0
O=C(Nc1ccc(C(=O)N2CCCCC2)cc1)C1CC1	/	20	0	/	42*
CN(C)C=C1C(=O)c2ccccc2C1=O	12	3	0	i	/
O=C(NNC1=C(C(=O)C(F)(F)F)CCC1)c1ccccc1O	3	63*	0	i	-1
COc1ccc(C(C[N+](=O)[O-])c2c(C)[nH]n(-c3ccccc3)c2=O)cc1 (centres undefined)	35	72*	/	i	-3
CCC(=O)Oc1ccc(NC(=O)c2ccco2)cc1	20	-2	0	i	0
COc1ccc(C2CC(c3c(-c4ccccc4)c4cc(Cl)ccc4[nH]c3=O)=NN2S(C)(=O)=O)cc1OC (centres undefined)	-8	-8	-2	i	-3
Cc1cc(C)c(S(=O)(=O)N(C)CC(=O)NCCN2CCOCC2)c(C)c1	-12	-2	-1	i	31*
CCOC(=O)c1[nH]ncc1CN1CCN(Cc2ccccc2)C(CCO)C1 (centres undefined)	20	10	-1	i	30*
CCOC(=O)N1CCN(C(=O)COC(=O)CSc2cc(C)c(Br)cc2C)CC1	-3	-2	-3	i	0
Cc1ccc([N+](=O)[O-])c(OCCN2CCc3ccccc3C2)c1	5	9	-1	i	-1
O=C(CCN1CCN(c2ccccc2)CC1)NNC(=S)Nc1ccccc1Cl	31	-8	-1	i	41*
O=c1nc2ccccc2c(NS(=O)(=O)c2ccccc2)n1-c1ccccc1	24	-6	-3	i	36*
Cc1cccc(N(CC(=O)NC2CCCC2)C(=O)CCCC(=O)Nc2ccccn2)c1	17	-4	-1	i	2
CCc1ccccc1NC(=O)CSc1nnc(-c2cc(C)[nH]n2)n1N	5	1	-1	i	6
Cc1cc(C(=O)Nc2ccc(Cl)cc2)c(C)n1-c1ccccc1	13	/	/	i	/
Cc1cccc(Nc2nc(N)nc(N)c2N=O)c1	/	10	19	/	71*
O=C(CCC(=O)c1ccc(F)cc1)Nc1cc(Cl)cc(Cl)c1	-79*	/	-2	i	-1
